In brackets after ≈: the same amount, converted by molar mass. Starred links: 1 amine or outer side, 2 acyl side, 3 side chain; linkers in the order of their positions; H or OH if unused. Non-standard residues stand in square brackets, D forms with d. Residues, ends and D or L forms follow the SMILES beside them. ξ: configuration not given here. X3 = CCCCCCCCCCCCCCCCCCN([C@@H](Cc1c[nH]cn1)C(=O)[*:2])[*:1]; X5 = CCCCCCCCCCCCCCCCCCN([C@@H](CCCNC(=N)N)C(=O)[*:2])[*:1]; ξDap = NCC(N)C(=O)O
What was measured:
HT-29 [1] = assay: Cytotoxicity against human HT-29 cells assessed as reduction in cell viability at 500 ug/ml incubated for 24 hrs at pH 6.5 by MTT assay; format: toxicity, cell-based; details: ht-29, pH 6.5, 24 h, dose 500 µg/ml
Summary of the method: (§1)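 HT-29 cells in McCoy's 5a with 10% FBS were seeded at 15,000 cells/well and grown 24 h at 37 °C, 10% CO2. Medium then changed to pH 7.4 or pH 6.5 (20 mM MOPS, acidified with HCl). Peptide added in 2-fold dilutions, 7.8–500 µg/mL, for 24 h. Wells washed and given fresh pH 7.4 medium. MTT (12 mM, 10 µL) added for 4 h, then SDS-HCl for 4 h; A570 read.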

[2] = Cytotoxicity against human HT-29 cells assessed as viable cells at 250 ug/ml incubated for 24 hrs at pH 7.4 by MTT assay; format: toxicity, cell-based; details: at 250 µg/mL, read-out: Activity; summary of the method: as §1
HT-29 [3] = assay: Cytotoxicity against human HT-29 cells assessed as loss of cell viability at 125 ug/ml incubated for 24 hrs at pH 7.4 by MTT assay; format: toxicity, cell-based; details: ht-29, pH 7.4, 24 h, at 125 µg/mL; summary of the method: as §1
[4] = Retention time of the compound by RP-HPLC analysis; format: physicochemical
Summary of the method: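 Reverse-phase HPLC, linear gradient 0–100% acetonitrile in water with 0.1% TFA over 20 min; retention time recorded.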

Acinetobacter baumannii = assay: Antibacterial activity against Acinetobacter baumannii incubated for 20 to 24 hrs by broth microdilution method; format: functional; details: time 20-24 hrs
Summary of the method: (§2)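 Broth microdilution: colonies suspended directly to 1.5×10^8 CFU/mL (0.5 McFarland), then diluted in Mueller–Hinton broth to ~10^5 CFU/mL final. PA stock 1 mg/mL in water, pH 7, serially diluted in MHB. Plates incubated 20–24 h at 37 °C. MIC = lowest concentration inhibiting growth, read as OD600 with optional 1% TTC staining. Triplicate.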

Escherichia coli [5] = assay: Antibacterial activity against Escherichia coli K12 incubated for 20 to 24 hrs by broth microdilution method; format: functional; details: time 20-24 hrs; summary of the method: as §2
Staphylococcus aureus [6] = assay: Antibacterial activity against methicillin-resistant Staphylococcus aureus JE2 incubated for 20 to 24 hrs by broth microdilution method; format: functional; details: time 20-24 hrs
Summary of the method: (§3)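 Broth microdilution in MHB: direct colony suspension at 0.5 McFarland diluted to ~10^5 CFU/mL final; peptide stock 1 mg/mL in water at pH 7, serially diluted. Incubated 20-24 h at 37 °C; MIC taken as the lowest concentration inhibiting growth (OD 600 nm, 1% TTC stain); triplicate; vancomycin and gentamicin as positive controls.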

Staphylococcus aureus [7] = assay: Antibacterial activity against methicillin-resistant Staphylococcus aureus 13C incubated for 20 to 24 hrs by broth microdilution method; format: functional; details: time 20-24 hrs; summary of the method: as §3
[8] = Cytotoxicity against human HT-29 cells assessed as inhibition of cell growth incubated for 24 hrs at pH 6.5 by MTT assay; format: toxicity, cell-based; details: HT-29 cells, pH 6.5; summary of the method: as §1
[9] = Cytotoxicity against human HT-29 cells assessed as inhibition of cell growth incubated for 24 hrs at pH 7.4 by MTT assay; format: toxicity, cell-based; details: HT-29 cells, pH 7.4; summary of the method: as §1
[10] = Self assembly property of the compound assessed as zeta potential at 250 ug/mL at pH 7 measured after 2 hrs; format: physicochemical; details: pH 7, 2 h, dose 250 µg/ml
Summary of the method: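 Peptide self-assembled at 1 mg/mL, pH 7, annealed 2 h at 80 °C, and aged overnight. Diluted to 250 µg/mL in water; zeta potential measured at 25 °C.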

[11] = Self assembly property of the compound assessed as formation of micelles at 1 mg/ml incubated overnight by transmission electron microscopy; format: physicochemical
Summary of the method: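 Samples were dissolved at 2 mM in water, pH 7, and left at room temperature overnight. Applied to copper grids for 5 min, blotted, and negatively stained with NanoVan for 30 s. Imaged by TEM at 120 kV.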

Escherichia coli [12] = assay: Ratio of MIC for Escherichia coli K12 at pH 5.5 to MIC for Escherichia coli K12 at pH 7.0
Staphylococcus aureus [13] = assay: Ratio of MIC for methicillin-resistant Staphylococcus aureus JE2 at pH 5.5 to MIC for methicillin-resistant Staphylococcus aureus JE2 at pH 7.0
Staphylococcus aureus [14] = assay: Antibacterial activity against Methicillin-resistant Staphylococcus aureus JE2 infected in Galleria mellonella assessed as survival at 50 mg/kg measured after 4 days relative to control; format: functional; details: JE2, 96 h, time 4 day
Summary of the method: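 G. mellonella larvae injected with 10 µL MRSA JE2 at a pre-set infective dose (60-80% lethality within 48 h, not 100% within 24 h) into last left proleg; after 2 h, 10 µL peptide or antibiotic injected into last right proleg; larvae held at 37 °C, mortality recorded daily for 4 days; untreated infected and PBS-only larvae as controls.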

| Compound | Activity (HT-29 [1]) | viability at 24 h, 250 ug/ml [2] | Activity (HT-29 [3]) | Retention_time [4] | MIC (Acinetobacter baumannii) | MIC (Escherichia coli [5]) | MIC (Staphylococcus aureus [6]) | MIC (Staphylococcus aureus [7]) | IC50 at 24 h [8] | IC50 at 24 h [9] | Activity [10] | Activity [11] | Ratio (Escherichia coli [12]) | Ratio (Staphylococcus aureus [13]) | survival at 50 mg/kg (Staphylococcus aureus [14]) |
| --- | --- | --- | --- | --- | --- | --- | --- | --- | --- | --- | --- | --- | --- | --- | --- |
| CCCCCCCCCCCCCCCCCCN[C@@H](Cc1c[nH]cn1)C(=O)N[C@@H](Cc1c[nH]cn1)C(=O)NC(CN)C(=O)NC(CN)C(=O)NC(CN)C(=O)O (some centres undefined) (H-[X3]H[ξDap][ξDap][ξDap]-OH) | Non-Toxic | 0% | 100% | 14.4 min | 64 µg/mL (≈ 79.7 µM) | 64 µg/mL (≈ 79.7 µM) | 64 µg/mL (≈ 79.7 µM) | 32 µg/mL (≈ 39.8 µM) | 72.3 µg/mL (≈ 90 µM) | 126 µg/mL (≈ 157 µM) | 30.4 mV | Active | > 1 | > 1 |  |
| CCCCCCCCCCCCCCCCCCN[C@@H](CCCNC(=N)N)C(=O)N[C@@H](CCCNC(=N)N)C(=O)NC(CN)C(=O)NC(CN)C(=O)NC(CN)C(=O)O (some centres undefined) (H-[X5]R[ξDap][ξDap][ξDap]-OH) |  |  |  | 14.6 min | 32 µg/mL (≈ 38 µM) | 32 µg/mL (≈ 38 µM) | 32 µg/mL (≈ 38 µM) | 16 µg/mL (≈ 19 µM) | 81.7 µg/mL (≈ 97.1 µM) | 117 µg/mL (≈ 139 µM) | 30.1 mV | Active | > 1 | > 1 |  |
| CO[C@H]1/C=C/O[C@@]2(C)Oc3c(C)c(O)c4c(O)c(c(/C=N/N5CCN(C)CC5)c(O)c4c3C2=O)NC(=O)/C(C)=C\C=C\[C@H](C)[C@H](O)[C@@H](C)[C@@H](O)[C@@H](C)[C@H](OC(C)=O)[C@@H]1C [RIFAMPIN] |  |  |  |  | 8 µg/mL (≈ 9.72 µM) | 8 µg/mL (≈ 9.72 µM) |  |  |  |  |  |  |  |  |  |
| CN[C@H](CC(C)C)C(=O)N[C@H]1C(=O)N[C@@H](CC(N)=O)C(=O)N[C@H]2C(=O)N[C@H]3C(=O)N[C@H](C(=O)N[C@H](C(=O)O)c4cc(O)cc(O)c4-c4cc3ccc4O)[C@H](O)c3ccc(c(Cl)c3)Oc3cc2cc(c3O[C@@H]2O[C@H](CO)[C@@H](O)[C@H](O)[C@H]2O[C@H]2C[C@](C)(N)[C@H](O)[C@H](C)O2)Oc2ccc(cc2Cl)[C@H]1O [VANCOMYCIN] |  |  |  |  |  | 128 µg/mL (≈ 88.3 µM) |  |  |  |  |  |  |  |  | 30% |

— ChEMBL document CHEMBL5365541, “Designing peptide amphiphiles as novel antibacterials and antibiotic adjuvants against gram-negative bacteria” (Bioorg Med Chem, 2023)
